Data set [1] concerns SARS-CoV-2. Kind of data set: Antiviral activity against SARS-CoV-2 infected in Vero E6 cells assessed as virus-induced cytopathic effect at 5 uM measured after 48 hrs by CCK-8 assay. The conditions noted are these: Severe acute respiratory syndrome coronavirus 2. The data set is classed as functional, organism-based.
The subject of data set [2] is SARS-CoV-2. Kind of data set: Antiviral activity against SARS-CoV-2 infected in Vero E6 cells assessed as virus-induced cytopathic effect at 40 uM measured after 48 hrs by CCK-8 assay. Conditions: Severe acute respiratory syndrome coronavirus 2. The data set is classed as functional, organism-based. Background: Protection from cytopathic effect is a common read-out in antiviral testing.

The test system of data set [3] is SARS-CoV-2. Kind of data set: Antiviral activity against SARS-CoV-2 infected in Vero E6 cells assessed as viral RNA level measured after 48 hrs by RT-PCR analysis. The data set is classed as functional, organism-based. The conditions noted are these: Severe acute respiratory syndrome coronavirus 2, Vero C1008, 48 h.
A short description of data set [4]: Toxicity in mouse assessed as death at 230 mg/kg, po measured after 7 days. The data set is classed as organism-based. The conditions noted are these: in vivo, 168 h, time 7 day. The method, boiled down:
(§1)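 Male and female mice (25 g; n = 8 per group; vehicle-control and test groups) were fasted overnight. Compounds were given as sulfate salts in physiological saline, intragastrically at 230 mg/kg twice a day; controls received saline. Survival was followed by day post dosing, in a double-dose acute toxicity assay.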

Data set [5] is described as follows: Toxicity in mouse assessed as death at 230 mg/kg, po measured after 12 days. The data set is classed as organism-based. The conditions noted are these: in vivo, 288 h, time 12 day. Put shortly:
as §1

Data set [6] is described as follows: Toxicity in mouse assessed as death at 230 mg/kg, po measured after 9 days. The data set is classed as organism-based. The conditions noted are these: in vivo, 216 h, time 9 day. The method, boiled down: as §1

pEC50: −log10 of the molar value. Calls of active or inactive are those of the source. The rule behind the calls is not given here.

What is called pEC50 is −log10 of the EC50, conventionally taken in molar units.

As for `CCC(CC)COC(=O)[C@H](C)N[P@](=O)(OC[C@H]1O[C@@](C#N)(c2ccc3c(N)ncnn23)[C@H](O)[C@@H]1O)Oc1ccccc1`, in the data set on SARS-CoV-2 [1], the result was Active.
Turning to `CCN(CCO)CCCC(C)Nc1ccnc2cc(Cl)ccc12.O=S(=O)(O)O` (racemic) [HYDROXYCHLOROQUINE SULFATE], the outcome in the data set with SARS-CoV-2 [2] was Active. Further, the negative-log EC50 (pEC50) in the data set with SARS-CoV-2 [3] was 5.29. Besides, the Activity entry in data set [4] is recorded as “Toxic”.
In the case of `CCN(CCO)CCC[C@H](C)Nc1ccnc2cc(Cl)ccc12.O=S(=O)(O)O`, the outcome in the data set with SARS-CoV-2 [2] was Active. In addition, the pEC50 in the data set with SARS-CoV-2 [3] was 5.52. The Activity entry in data set [5] is “Non-Toxic”.
Take `CCN(CCO)CCC[C@@H](C)Nc1ccnc2cc(Cl)ccc12.O=S(=O)(O)O`: in the data set with SARS-CoV-2 [2], the outcome was Active. The pEC50 with SARS-CoV-2 [3] is 5.27. The Activity result in data set [6] was “Toxic”.

The record behind these values is ChEMBL document CHEMBL5143543, “Synthesis and evaluation of enantiomers of hydroxychloroquine against SARS-CoV-2 in vitro” (Bioorg Med Chem, 2022).
